Measured values: ChEMBL document CHEMBL1139431, “Synthesis of both enantiomers of hydroxypipecolic acid derivatives equivalent to 5-azapyranuronic acids and evaluation of their inhibitory activities against glycosidases” (Bioorg Med Chem, 2008)

Experiments:
Bos taurus = species on record: Bos taurus; experiment: Inhibition of bovine liver beta-glucuronidase at 1000 uM
In short: (§1)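 Enzyme from bovine liver, run at pH 5.0. A p-nitrophenyl glycoside substrate (2 mM) is used in a 1 mL reaction with an appropriate amount of enzyme. Termination is by 2 mL of 400 mM Na₂CO₃, with spectrophotometric detection of liberated p-nitrophenol at 400 nm.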

[1] = Inhibition of bovine kidney beta-N-acetylglucosaminidase at 1000 uM; assay type: functional; conditions: Bos taurus
In short: (§2)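 β-N-Acetylglucosaminidase from bovine kidney, pH 4.5. The substrate is a p-nitrophenyl glycoside at 2 mM, with an appropriate amount of enzyme in a 1 mL mixture. The reaction is quenched with 2 mL of 400 mM Na₂CO₃, and p-nitrophenol is measured at 400 nm.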

[2] = biological target: T1, Alpha-N-acetylgalactosaminidase (Gallus gallus) (UniProt Q90744); experiment: Inhibition of chicken liver alpha-N-acetylgalactosaminidase at 1000 uM
T1 sequence (whole entry): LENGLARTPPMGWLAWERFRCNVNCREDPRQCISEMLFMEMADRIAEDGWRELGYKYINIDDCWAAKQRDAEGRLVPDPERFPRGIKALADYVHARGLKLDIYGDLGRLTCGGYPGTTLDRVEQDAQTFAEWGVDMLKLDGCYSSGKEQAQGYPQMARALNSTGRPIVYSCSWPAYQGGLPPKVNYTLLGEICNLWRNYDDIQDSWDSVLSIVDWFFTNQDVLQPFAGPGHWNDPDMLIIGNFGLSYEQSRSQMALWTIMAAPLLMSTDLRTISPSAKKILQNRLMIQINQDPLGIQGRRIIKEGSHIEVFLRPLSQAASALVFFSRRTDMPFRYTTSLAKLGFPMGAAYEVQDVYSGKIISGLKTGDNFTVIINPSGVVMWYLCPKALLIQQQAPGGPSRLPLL
In short: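 Chicken liver α-N-acetylgalactosaminidase at pH 4.0. The reaction (1 mL) holds 2 mM p-nitrophenyl glycoside and an appropriate amount of enzyme. It is stopped by 2 mL of 400 mM Na₂CO₃, and p-nitrophenol release is quantified at 400 nm.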

Escherichia coli = experiment: Inhibition of Escherichia coli beta-glucuronidase at 1000 uM
In short: (§3)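 E. coli β-glucuronidase assayed at pH 6.8 in a 1 mL mixture containing 2 mM p-nitrophenyl glycoside substrate and an appropriate amount of enzyme. The reaction is stopped with 2 mL of 400 mM Na₂CO₃, and released p-nitrophenol is read at 400 nm.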

[3] = test system: Beta-hexosaminidase (Homo sapiens); experiment: Inhibition of human Placental beta-N-acetylglucosaminidase at 1000 uM
[4] = Inhibition of bovine liver beta-glucuronidase; set-up: species or system Bos taurus; in short: as §1
[5] = Inhibition of Escherichia coli beta-glucuronidase; in short: as §3
[6] = Inhibition of bovine kidney beta-N-acetylglucosaminidase; set-up: species or system Bos taurus; in short: as §2
[7] = biological target: Beta-hexosaminidase (Homo sapiens); experiment: Inhibition of human Placental beta-N-acetylglucosaminidase

| SMILES | inhibition (Bos taurus) [%] | inhibition [2] [%] | inhibition (Escherichia coli) [%] | inhibition [3] [%] | IC50 [4] [µM] | IC50 [5] [µM] | IC50 [6] [µM] | IC50 [7] [µM] | inhibition at 1000 µM [1] [%] | Ki [5] [µM] |
| --- | --- | --- | --- | --- | --- | --- | --- | --- | --- | --- |
| O=C(O)[C@@H]1NC[C@H](O)[C@H](O)[C@H]1O | 12 | 4.4 | 2.6 | 39 | – | – | – | – | 18 | – |
| O=C(O)[C@@H]1NC[C@@H](O)[C@@H](O)[C@@H]1O | 9.4 | 7.2 | 1.2 | 2.1 | – | – | – | – | 1.7 | – |
| O=C(O)[C@H]1NC[C@H](O)[C@@H](O)[C@@H]1O | 95 | 0.2 | 72 | 43 | 70 | 215 | – | – | 13 | 400 |
| O=C(O)[C@@H]1NC[C@@H](O)[C@@H](O)[C@H]1O | 3.1 | 8.2 | 1.3 | 26 | – | – | – | – | 10 | – |
| O=C(O)[C@@H]1NC[C@@H](O)[C@H](O)[C@@H]1O | 7.1 | 10 | 6.3 | 0.8 | – | – | – | – | 0.5 | – |
| O=C(O)[C@H]1NC[C@H](O)[C@@H](O)[C@H]1O | 87 | 31 | 21 | 2.6 | 86 | – | – | – | 1.9 | – |
| O=C(O)[C@@H]1NC[C@H](O)[C@@H](O)[C@@H]1O | 15.8 | 3.4 | 4.2 | 5.4 | – | – | – | – | 4.4 | – |
| O=C(O)[C@H]1NC[C@@H](O)[C@H](O)[C@H]1O | 17.5 | 4.2 | 2.6 | 6.3 | – | – | – | – | 4.8 | – |
| O=C(O)[C@@H]1NC[C@@H](O)[C@H](O)[C@H]1O | 2.7 | 1.3 | 5.4 | 50 | – | – | – | – | 11 | – |
| O=C(O)[C@@H]1NC[C@H](O)[C@@H](O)[C@H]1O | 6.8 | 4 | 5.2 | 42 | – | – | – | – | 27 | – |
| O=C(O)[C@H]1NC[C@H](O)[C@H](O)[C@H]1O | 8.8 | 21 | 2.3 | 7.6 | – | – | – | – | 5.5 | – |
| O=C(O)[C@H]1NC[C@@H](O)[C@H](O)[C@@H]1O | 20 | 11 | 1.1 | 42 | – | – | – | – | 17 | – |

More lines, main results first:

| inhibition (Bos taurus) [%] | inhibition [2] [%] | inhibition (Escherichia coli) [%] | inhibition [3] [%] | IC50 [4] [µM] | IC50 [5] [µM] | IC50 [6] [µM] | IC50 [7] [µM] | SMILES | inhibition at 1000 µM [1] [%] | Ki [5] [µM] |
| --- | --- | --- | --- | --- | --- | --- | --- | --- | --- | --- |
| 0.89 | 5.2 | 31 | 36 | – | – | – | – | O=C(O)[C@H]1NCCC[C@@H]1O | 38 | – |
| 15 | 3.2 | 23 | 46 | – | – | – | – | O=C(O)[C@@H]1NCCC[C@@H]1O | 47 | – |
| 10 | 1.3 | 0.9 | 14 | – | – | – | – | O=C(O)[C@@H]1NCC=C[C@@H]1O | 0.8 | – |
| 8.6 | 0.2 | 3.3 | 17 | – | – | – | – | O=C(O)[C@H]1NCC=C[C@H]1O | 7.3 | – |
| 0.2 | 3.2 | 0.9 | 14 | – | – | – | – | O=C(O)[C@@H]1NCC=C[C@H]1O | 15 | – |
| 0.18 | 2.5 | 24 | 30 | – | – | – | – | O=C(O)[C@H]1NCCC[C@H]1O | 20 | – |
| 14 | 3.8 | 1 | 28 | – | – | – | – | O=C(O)[C@H]1NC[C@@H](O)[C@@H](O)[C@@H]1O | 0.5 | – |
| 0.62 | 1.3 | 20 | 25 | – | – | – | – | O=C(O)[C@@H]1NCCC[C@H]1O | 32 | – |
| 2.1 | 4.5 | 0.6 | 26 | – | – | – | – | O=C(O)[C@H]1NC[C@H](O)[C@H](O)[C@@H]1O | 14 | – |
| 19 | 25 | 2 | 60 | – | – | 720 | 750 | O=C(O)[C@H]1NCC=C[C@@H]1O | 58 | – |
